# Screening data as filed in PubChem.
# Hits are enriched below; roughly 4% of the tested compounds scored in any of these assays.
# NTR1 agonist – activates human neurotensin receptor 1 | activation, % at 20 µM | NTR1-U2OS beta-arrestin-GFP spot imaging, agonist mode | 330,000 compounds, 0.17% hits | P30989;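 active means activation at or above 40% of the spot to cytoplasm intensity ratio, with at least 20 cells analyzed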;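 further: 0% = DMSO without peptide and 100% = 100 nM NTR1 peptide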
# OX1R antag-1 – antagonists of human orexin 1 receptor (OX1R) | O43613 | OX1R-expressing cells, FRET antagonist read-out | inhibition, % at 6.6 µM | 330,000 compounds, 1.8% hits; in the data active means inhibition mostly above about 38%, no sharp cut-off; inactive means mostly below about 40%;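 further: 0% = agonist challenge alone and 100% = reference antagonist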
# Target sequence (O43613 whole entry, looked up): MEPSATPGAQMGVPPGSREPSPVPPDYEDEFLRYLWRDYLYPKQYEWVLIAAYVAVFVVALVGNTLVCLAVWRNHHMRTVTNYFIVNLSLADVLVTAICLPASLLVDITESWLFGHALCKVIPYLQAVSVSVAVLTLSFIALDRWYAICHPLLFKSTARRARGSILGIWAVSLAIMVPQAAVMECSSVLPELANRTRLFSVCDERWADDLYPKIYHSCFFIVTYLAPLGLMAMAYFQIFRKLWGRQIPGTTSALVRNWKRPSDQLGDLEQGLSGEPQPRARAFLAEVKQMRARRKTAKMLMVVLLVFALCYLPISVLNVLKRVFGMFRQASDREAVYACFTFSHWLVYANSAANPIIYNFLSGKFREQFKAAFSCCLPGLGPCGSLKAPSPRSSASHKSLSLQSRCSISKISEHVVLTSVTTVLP
# OX1R antag-2 – antagonists of human orexin 1 receptor. AID 434989. inhibition, % at 5 µM. O43613. CHO/OX1R cells, Fluo-8 calcium fluorescence, orexin A. 330,000 compounds, 0.43% hits;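 active means inhibition above its plate's threshold, mean inhibition of all tested compounds on the plate plus 3 SD, cut at about 37% in these data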;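 further: 0% = orexin A challenge wells and 100% = SB-334867-A antagonist wells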
# CHO parental Ca – signal in parental CHO cells, OX1R antagonist counter-screen; parental CHO-K1, ATP-induced calcium, Fluo-8 fluorescence; inhibition, % at 5.6 µM; 330,000 compounds, 0.63% hits; AID 463079;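 active means inhibition above that plate's mean sample inhibition plus 3 SD, cut at about 26% in these data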;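 further: 0% = ATP-challenged DMSO wells and 100% = DMSO wells without ATP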
#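 Test system: parental CHO cells; detection: calcium-sensitive Fluo-8 fluorescence; evaluation: percent inhibition of calcium signal; also added: ATP as calcium-mobilizing challenge; repeats: one well per compound; control set: ATP-challenged DMSO wells low, unchallenged DMSO wells high; compound: single nominal dose of 5.6 µM per compound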
# TAAR1 ag – human TAAR1 agonism; Q96RJ0; CHO RD-HGA16 TAAR1, Fluo-8 calcium fluorescence; vehicle wells 0%, saturating PEA agonist 100%; activation, % at 3 µM; 360,000 compounds, 0.99% hits; AID 624467;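 active means activation above the mean activation of all test compounds in the run plus 3 SD, cut at about 38% in these data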
#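 Signal – calcium-sensitive Fluo-8 signal, excitation 470-495, emission 515-575 nm · System – RD-HGA16 (CHO) cells co-expressing Gα16 and hTAAR1 · Incubation – 17-24 h seeding, 75 min 37 °C dye, 30 min RT · Compound dosing – 3 µM single concentration · Repeats – no replicates (n 1)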
# TAAR1 antag – antagonists of human TAAR1. 360,000 compounds, 1.5% hits. Q96RJ0. inhibition, % at 3 µM. CHO RD-HGA16 TAAR1, Fluo-8 calcium fluorescence, antagonist;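 active means inhibition above a per-plate cutoff, the mean inhibition of test compounds on that plate plus 3 SD, cut at about 49% in these data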;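 further: 0% = DMSO plus EC80 beta-PEA response and 100% = DMSO alone without agonist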
#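 System: CHO RD-HGA16 cells bearing hTAAR1. Reagent: EC80 β-phenethylamine stimulus. Schedule: seeding 17-24 h prior, 75-min 37 °C, 30-min RT dye loading. Signal: Fluo-8 intracellular calcium dye fluorescence, real-time kinetic reads. Read-out: % inhibition from peak post-agonist over basal fluorescence ratio. Benchmarks: vehicle wells and EC80 agonist wells. Replicates: n of 1.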
# * hit, by the source's call; nt = no result shown.
SMILES,NTR1 agonist,OX1R antag-1,OX1R antag-2,CHO parental Ca,TAAR1 ag,TAAR1 antag
O=C(CSc1ccc(F)cc1)N1CCC(c2nc3ccccc3s2)CC1,1,15,18,2,14,52*
O=C(c1ccc([N+](=O)[O-])s1)N1CCN(c2ccccc2)CC1,-1,54*,-17,-2,3,9
Cc1cccn2c(CN[C@@H]3CCCC[C@H]3c3ccccc3)c(C(=O)N3CCOCC3)nc12,-2,28,-58,-21,8,31
CC(C)(C)c1ccc(S(=O)(=O)Nc2ccc(Cc3ccncc3)cc2)cc1,25,4,-3,4,46*,39
O=C1C(Oc2ccccc2)C(c2cccs2)N1Cc1ccc2c(c1)OCO2 (stereo not given),2,11,43,24,14,36
O=c1[nH]cnc2scc(-c3ccc(-c4ccccc4)cc3)c12,nt,28,-2,-1,10,50*
C[C@@H]1OC(C2CCCCC2)N(C)[C@H]2C[C@H]3c4[nH]c5ccccc5c4CCN3C[C@@H]12 (stereo not given in full),nt,nt,nt,nt,1,-6
COc1cc(/C=C2/C(=N)N3C=CSC3=NC2=O)ccc1OCCCOc1c(C)cccc1C,10,-1,-16,-19,0,44
CCOc1ccccc1N1CCN(C(=O)CSc2ccc3c(c2)OCCO3)CC1,0,2,-12,-27,15,51*
c1ccc(-c2csc3ncnc(NCc4ccccn4)c23)cc1,5,17,-13,1,11,53*
CN(C)c1ccc(N=Nc2ccccc2C(=O)OCC(=O)N(C)c2ccccc2)cc1,7,21,1,34*,17,62*
COc1ccc(Nc2nnc(-c3ccc4c(c3)OCO4)o2)cc1,nt,nt,nt,nt,3,2
CCOC(=O)C(NCc1ccc2c(c1)OCO2)(NC(=O)CC)C(F)(F)F (stereo not given),-3,1,-19,-22,4,-8
Cc1c(C(=O)NCCc2ccc3c(c2)OCCO3)oc2ccccc12,1,38*,5,-8,10,29
Cc1ccc(-c2csc(NC(=O)c3ccc(Br)cc3)c2C(=O)O)cc1,3,10,-19,2,-1,24
COc1cccc(C(=O)NCC2CCN(C(=O)C(=O)c3cc4ccccc4o3)CC2)c1,nt,nt,nt,nt,0,-19
O=C(Nc1ccc(N2CCCCCC2)cc1)c1cccc(S(=O)(=O)N2CCOCC2)c1,3,6,-8,-16,2,27
CSCCC(NC(=O)COc1ccccc1)C(=O)N(C)Cc1c(F)cccc1Cl (stereo not given),nt,nt,nt,nt,10,52*
CS(=O)(=O)c1ccc2nc(NC(=O)c3cccc(NS(=O)(=O)c4ccc(F)c(F)c4)c3)sc2c1,4,35,3,-4,6,52*
Cc1cc([N+](=O)[O-])cc2ncccc12,0,69*,0,6,-1,6
COc1ccc(CNC(=O)CN(c2ccc(C)cc2)S(=O)(=O)c2c(C)noc2C)cc1,1,44*,-5,-20,0,-12
COc1cccc(C(=O)N2CCC[C@@H]2C(=O)N2CCC[C@H]2C(=O)NCc2ccccc2)c1,nt,nt,nt,nt,4,-22
CN(c1ccc(OCC(=O)OCC(=O)Nc2ccc([N+](=O)[O-])cc2)cc1)S(=O)(=O)c1cccs1,nt,nt,nt,nt,41*,60*
CC(C)CC1NC(=O)N(CC(=O)Nc2ccc3c(c2)OCCO3)C1=O (stereo not given),1,9,-6,-2,0,-7
CSc1ccc(C(=O)NCC(=O)O)cc1[N+](=O)[O-],0,53*,-18,-9,1,-6
CCc1ccc(OC(C)C(=O)Nc2ccc(S(=O)(=O)Nc3nccs3)cc2)cc1 (stereo not given),2,13,9,12,45*,55*
O=C(NCc1ccccc1)[C@H]1CCCN1C(=O)[C@H]1CCCN1C(=O)C1CCCCC1,nt,nt,nt,nt,-1,7
CN(C)c1cc(-c2ccc([N+](=O)[O-])cc2)oc(=O)c1Cl,0,49*,-21,-12,0,-4
